Where two headings read alike, the source gives them in different places. Numbered stars: 1 amine (or outer) side, 2 acyl side, 3 side chain; on linkers, the order of the positions; unused ones are H or OH. Bridge positions count the residues as written; N and C are the ends. Square brackets hold non-standard residues; d marks the D form. Peptide text beside a SMILES is read from it. * marks the point of attachment. hTyr(3S-OH,4S-OH,3'-OSO3H) = N[C@H](C(=O)O)[C@H](O)[C@@H](O)c1ccc(O)c(OS(=O)(=O)O)c1; Orn(4R-OH,5R-OH) = O=C([C@H](C[C@@H](O)[C@@H](O)N[*:3])N[*:1])[*:2]; Pro(3S-OH,4S-Me) = C[C@H]1CN[C@H](C(=O)O)[C@H]1O; X1 = CCCCCOc1ccc(-c2cc(-c3ccc(C(=O)*)cc3)no2)cc1; Gln(3R-OH) = NC(=O)C[C@@H](O)[C@H](N)C(=O)O; Hyp = O=C(O)[C@@H]1C[C@@H](O)CN1
Assays:
[1] = cited from earlier work
[2] = cited from earlier work; remark: listed apart in the source
[3] = statement without reference; cited from earlier work
[4] = Population pharmacokinetic model of micafungin in ICU patients; format: in vivo; settings: human, plasma, iv, 100 mg
Outline: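 ICU adults (n = 20; suspected or proven fungal infection) received 100 mg QD IV over ~1 h. Plasma was sampled on day 3 (±1) pre-dose and 0.5–24 h post start infusion, on day 7 (±1) in six samples to 24 h, and as daily troughs. Drug was measured by UPLC-fluorescence. The model was fitted by FOCE with interaction, with IOV on CL and V and albumin, CVVH and SOFA tested as covariates.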

[5] = cited from earlier work; remark: listed apart in the source

In the case of `CCCCCOc1ccc(-c2cc(-c3ccc(C(=O)N[C@H]4C[C@@H](O)[C@@H](O)NC(=O)[C@@H]5[C@@H](O)[C@@H](C)CN5C(=O)[C@H]([C@H](O)CC(N)=O)NC(=O)[C@H]([C@H](O)[C@@H](O)c5ccc(O)c(OS(=O)(=O)O)c5)NC(=O)[C@@H]5C[C@@H](O)CN5C(=O)[C@H]([C@@H](C)O)NC4=O)cc3)no2)cc1` [micafungin] (X1-[Orn(4R-OH,5R-OH)]T[Hyp][hTyr(3S-OH,4S-OH,3'-OSO3H)][Gln(3R-OH)][Pro(3S-OH,4S-Me)]; lactam 1-C), the metabolism [1] is listed as “only a small fraction is metabolised”, the CL ([1]; healthy volunteers) is listed as 0.55 L/h and the “V (V 1 and V 2 together)” value ([1]; healthy volunteers) is listed as 13.9 L. For the same compound, the tolerability ([2]; doses of 8 mg/kg) was “well tolerated”, the tolerability ([2]; therapy with 150–200 mg QD) was “well tolerated” and the protein binding [3] was “highly protein bound”. The Vd [4] was 21.2 L and the solubility in water [5] was “freely soluble in water”.
For Anidulafungin, the “V in critically ill patients compared with healthy volunteers” value [1] is given as “equal”.
In the case of caspofungin, the “CL and V in critically ill patients compared with healthy volunteers” value [1] is listed as “identical”.
